ChEMBL document CHEMBL4706494, “Design, synthesis characterization and biological evaluation of novel multi-isoform ALDH inhibitors as potential anticancer agents” (Eur J Med Chem, 2020)
Activity calls are given as the source filed them. No cut-off for these calls is given here.

Assays:
[1] = target: T1, Aldehyde dehydrogenase 1A1 (Homo sapiens, UniProt P00352); test: Inhibition of ALDH1A1 (unknown origin) assessed as NADH formation using propionaldehyde as substrate
T1 sequence (P00352 whole entry): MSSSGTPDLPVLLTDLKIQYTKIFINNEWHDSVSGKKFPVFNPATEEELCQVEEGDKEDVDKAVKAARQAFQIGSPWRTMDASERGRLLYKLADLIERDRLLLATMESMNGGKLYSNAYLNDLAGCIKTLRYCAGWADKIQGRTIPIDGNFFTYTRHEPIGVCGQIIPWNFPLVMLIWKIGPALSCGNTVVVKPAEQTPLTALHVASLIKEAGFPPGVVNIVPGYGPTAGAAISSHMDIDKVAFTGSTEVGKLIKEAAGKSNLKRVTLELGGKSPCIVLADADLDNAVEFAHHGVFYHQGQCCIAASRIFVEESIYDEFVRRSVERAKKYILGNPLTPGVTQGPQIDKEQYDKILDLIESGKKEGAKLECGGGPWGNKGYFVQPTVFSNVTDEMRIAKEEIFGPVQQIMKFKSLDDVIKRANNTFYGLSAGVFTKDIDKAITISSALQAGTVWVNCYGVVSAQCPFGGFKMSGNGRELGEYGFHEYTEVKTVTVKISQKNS

[2] = target: T2, Aldehyde dehydrogenase, mitochondrial (Homo sapiens, UniProt P05091); test: Inhibition of ALDH2 (unknown origin) assessed as NADH formation using acetaldehyde as substrate
T2 sequence (P05091 whole entry): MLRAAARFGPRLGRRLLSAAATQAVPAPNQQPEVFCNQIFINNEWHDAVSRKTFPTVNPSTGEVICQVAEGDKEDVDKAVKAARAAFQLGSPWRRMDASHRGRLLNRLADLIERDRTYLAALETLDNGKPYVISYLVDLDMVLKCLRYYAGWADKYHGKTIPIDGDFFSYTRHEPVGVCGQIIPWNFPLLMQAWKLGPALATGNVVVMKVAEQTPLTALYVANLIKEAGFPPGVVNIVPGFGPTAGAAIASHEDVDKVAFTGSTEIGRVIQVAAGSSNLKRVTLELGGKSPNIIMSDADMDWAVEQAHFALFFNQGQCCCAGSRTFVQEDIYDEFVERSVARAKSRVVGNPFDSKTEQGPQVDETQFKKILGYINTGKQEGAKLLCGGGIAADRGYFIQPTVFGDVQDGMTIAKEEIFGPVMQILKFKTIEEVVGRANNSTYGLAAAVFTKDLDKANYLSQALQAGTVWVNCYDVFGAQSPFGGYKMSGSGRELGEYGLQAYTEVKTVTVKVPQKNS
How it was run: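 Enzyme at 0.5 µg/mL preincubated 15 min with varied inhibitor concentrations. Reaction started with 2 mM acetaldehyde plus NAD+ in buffer, as for the ALDH1A1 assay.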

[3] = target: T3, Aldehyde dehydrogenase, dimeric NADP-preferring (Homo sapiens, UniProt P30838); test: Inhibition of ALDH3A1 (unknown origin) assessed as NADH formation using 4-nitrobenzaldehyde as substrate
T3 sequence (P30838 whole entry): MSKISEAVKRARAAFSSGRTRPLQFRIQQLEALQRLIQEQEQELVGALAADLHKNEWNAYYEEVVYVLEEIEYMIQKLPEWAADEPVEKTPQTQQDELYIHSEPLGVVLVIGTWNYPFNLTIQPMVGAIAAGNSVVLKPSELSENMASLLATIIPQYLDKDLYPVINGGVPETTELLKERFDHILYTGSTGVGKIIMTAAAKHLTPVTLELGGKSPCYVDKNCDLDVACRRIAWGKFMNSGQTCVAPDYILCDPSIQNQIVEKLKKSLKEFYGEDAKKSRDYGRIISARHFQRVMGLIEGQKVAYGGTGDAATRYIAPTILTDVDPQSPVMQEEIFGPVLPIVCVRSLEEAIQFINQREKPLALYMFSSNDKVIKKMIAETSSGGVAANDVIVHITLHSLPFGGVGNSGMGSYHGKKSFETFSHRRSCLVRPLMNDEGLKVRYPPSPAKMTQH
How it was run: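 Protein at 0.2 µg/mL exposed 15 min to graded inhibitor concentrations. 1 mM 4-nitrobenzaldehyde substrate with NAD+ then added, run as for the ALDH1A1 assay.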

[4] = Antiproliferative activity against human 1205Lu cells measured after 72 hrs by MTS assay; assay type: functional, cell-based
How it was run: (§1)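 Cells seeded at 5,000 per well, left overnight at 37°C in 5% CO2, then exposed to a range of compound concentrations for 72 h. IC50 was fitted from dose-response curves, 3 independent experiments, reported as mean + SD.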

[5] = test system: UACC-903; test: Antiproliferative activity against human UACC 903 cells measured after 72 hrs by MTS assay; assay type: functional, cell-based; settings: UACC-903, 72 h; how it was run: as §1
[6] = test system: HCT-116; test: Antiproliferative activity against human HCT116 cells measured after 72 hrs by MTS assay; assay type: functional, cell-based; settings: HCT-116, 72 h; how it was run: as §1
[7] = test system: U-266; test: Antiproliferative activity against human U266 cells measured after 72 hrs by MTS assay; assay type: functional, cell-based; settings: U-266, 72 h; how it was run: as §1
[8] = test system: HT-29; test: Antiproliferative activity against human HT-29 cells measured after 72 hrs by MTS assay; assay type: functional, cell-based; settings: HT-29, 72 h; how it was run: as §1
[9] = test system: MM1.S; test: Antiproliferative activity against human MM.1S cells measured after 72 hrs by MTS assay; assay type: functional, cell-based; how it was run: as §1
[10] = Antiproliferative activity against human MM.1R cells measured after 72 hrs by MTS assay; assay type: functional, cell-based; how it was run: as §1
[11] = test system: RPMI-8226; test: Antiproliferative activity against human RPMI8226 cells measured after 72 hrs by MTS assay; assay type: functional, cell-based; settings: RPMI-8226, 72 h; how it was run: as §1
[12] = Cytotoxicity against human FF2441 cells measured after 72 hrs by MTS assay; assay type: cell-based; settings: FF2441, 72 h; how it was run: as §1
[13] = test system: NCI-H929; test: Antiproliferative activity against human NCIH929 cells measured after 72 hrs by MTS assay; assay type: functional, cell-based; settings: NCI-H929, 72 h; how it was run: as §1
[14] = Toxicity in Swiss-Webster mouse assessed as body weight loss at 5 mg/kg/day, ip for 14 days; assay type: organism-based; settings: in vivo, 336 h, time 14 day
How it was run: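 Swiss-Webster mice received 5 mg/kg/day i.p. once daily for 14 days. Body weight, behaviour and physical distress were monitored, with % weight change compared against DMSO vehicle controls.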

[15] = test system: HCT-116; test: Induction of cell cycle arrest in human HCT-116 cells assessed as accumulation of cells at G2/M phase at 5 uM incubated for 24 hrs by PI staining based flow cytometry; assay type: functional
How it was run: (§2)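 HCT116 cells given 5 µM compound for 24 h, with or without 10 mM NAC. Cells were detached, PBS-washed, fixed in 70% ethanol and stained with propidium iodide. DNA content read by flow cytometry for cell-cycle distribution.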

[16] = test system: HCT-116; test: Induction of ROS production in human HCT-116 cells at 5 uM incubated for 24 hrs by DCFDA staining based fluorescence microscopic analysis; assay type: functional, cell-based
[17] = test system: HCT-116; test: Induction of apoptosis in human HCT-116 cells at 5 uM incubated for 24 hrs in presence of NAC by annexinV- and […] staining based flow cytometry; assay type: functional, cell-based
How it was run: (§3)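 HCT116 cells treated 24 h with 5 µM compound, with or without 10 mM NAC. Cells were detached, PBS-washed, stained with Annexin-V-PE and 7-AAD, and analysed by flow cytometry. Annexin-V/7-AAD double-positive cells were scored as late apoptotic, relative to DMSO control.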

[18] = test system: HCT-116; test: Induction of lipid peroxidation in human HCT-116 cells at 5 uM incubated for 24 hrs by TBARS assay; assay type: functional, cell-based
How it was run: (§4)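 HCT116 cells treated 24 h with 5 µM compound, with or without 10 mM NAC. Pellets were sonicated on ice in PBS and lipids hydrolysed with acetic acid/NaOH. Free MDA was reacted with TBA and read at 530 nm, compared with DMSO control.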

[19] = test system: HCT-116; test: Induction of ROS production in human HCT-116 cells at 5 uM incubated for 24 hrs in presence of NAC by DCFDA staining based fluorescence microscopic analysis; assay type: functional, cell-based
[20] = test system: HCT-116; test: Induction of apoptosis in human HCT-116 cells at 5 uM incubated for 24 hrs by annexinV- and […] staining based flow cytometry; assay type: functional, cell-based; how it was run: as §3
[21] = test system: HCT-116; test: Induction of cell cycle arrest in human HCT-116 cells assessed as accumulation of cells at G2/M phase at 5 uM incubated for 24 hrs in presence of NAC by PI staining based flow cytometry; assay type: functional; how it was run: as §2
[22] = test system: HCT-116; test: Induction of lipid peroxidation in human HCT-116 cells at 5 uM incubated for 24 hrs in presence of NAC by TBARS assay; assay type: functional, cell-based; how it was run: as §4

N=C(N)SCc1ccc(CN2C(=O)C(=O)c3cc(Br)ccc32)cc1
IC50 [1]: 8.52 µM | IC50 [2]: > 10 µM | IC50 [3]: 4.88 µM

N=C(N)[Se]Cc1ccc(CN2C(=O)C(=O)c3cc(F)ccc32)cc1
IC50 [3]: 2.36 µM

N=C(N)[Se]Cc1ccc(CN2C(=O)C(=O)c3cc(Br)cc(Br)c32)cc1
IC50 [1]: 0.397 µM | IC50 [2]: 2.01 µM | IC50 [3]: 0.333 µM

N=C(N)[Se]Cc1ccc(CN2C(=O)C(=O)c3cccc(F)c32)cc1
IC50 [3]: 0.246 µM

N=C(N)SCc1ccc(CN2C(=O)C(=O)c3cc(F)cc(Br)c32)cc1
IC50 [3]: 0.219 µM

N=C(N)SCc1ccc(CN2C(=O)C(=O)c3cccc(Br)c32)cc1
IC50 [3]: 6.32 µM

N=C(N)SCc1ccc(CN2C(=O)C(=O)c3cc(Cl)ccc32)cc1
IC50 [3]: 3.07 µM

N=C(N)[Se]Cc1ccc(CN2C(=O)C(=O)c3cccc(C(F)(F)F)c32)cc1
IC50 [1]: 0.657 µM | IC50 [2]: 3.49 µM | IC50 [3]: 0.251 µM

N=C(N)[Se]Cc1ccc(CN2C(=O)C(=O)c3cc(Br)ccc32)cc1
IC50 [3]: 0.344 µM

N=C(N)SCc1ccc(CN2C(=O)C(=O)c3ccccc32)cc1
IC50 [3]: 4.2 µM

N=C(N)[Se]Cc1ccc(CN2C(=O)C(=O)c3ccccc32)cc1
IC50 [3]: 4.01 µM

N=C(N)SCc1ccc(CN2C(=O)C(=O)c3cc(F)ccc32)cc1
IC50 [3]: 2.86 µM

Br.N=C(N)SCc1ccc(CN2C(=O)C(=O)c3cc(Cl)cc(Cl)c32)cc1
IC50 [4]: 2.4 µM | IC50 [5]: 3 µM | IC50 [6]: 3.2 µM | IC50 [7]: 2.7 µM | IC50 [1]: 0.279 µM | IC50 [8]: 2.6 µM | IC50 [2]: 1.64 µM | IC50 [3]: 0.219 µM | IC50 [9]: 1.6 µM | IC50 [10]: 1.6 µM | IC50 [11]: 1.3 µM | IC50 [12]: 5.4 µM | IC50 [13]: 0.7 µM | Activity [14]: 10%

Br.N=C(N)SCc1ccc(CN2C(=O)C(=O)c3cc(C(F)(F)F)ccc32)cc1
IC50 [4]: 5.7 µM | Activity [15]: Active | Activity [16]: Active | IC50 [5]: 5.7 µM | IC50 [6]: 5.7 µM | Activity [17]: inactive | Activity [18]: Active | IC50 [7]: 2.6 µM | IC50 [1]: 0.334 µM | Activity [19]: inactive | Activity [20]: Active | IC50 [8]: 4.9 µM | IC50 [2]: 2.14 µM | IC50 [3]: 0.36 µM | IC50 [9]: 2.2 µM | IC50 [10]: 1.7 µM | IC50 [11]: 1.6 µM | IC50 [12]: 20.7 µM | IC50 [13]: 1.5 µM | Activity [14]: 2% | Activity [21]: inactive | Activity [22]: inactive

N=C(N)[Se]Cc1ccc(CN2C(=O)C(=O)c3cccc(Br)c32)cc1
IC50 [3]: > 10 µM

N=C(N)SCc1ccc(CN2C(=O)C(=O)c3cccc(C(F)(F)F)c32)cc1
IC50 [3]: 0.246 µM

N=C(N)[Se]Cc1ccc(CN2C(=O)C(=O)c3cc(F)cc(Br)c32)cc1
IC50 [1]: 0.42 µM | IC50 [2]: 1.92 µM | IC50 [3]: 0.368 µM

N=C(N)[Se]Cc1ccc(CN2C(=O)C(=O)c3cc(C(F)(F)F)ccc32)cc1
IC50 [3]: 1.52 µM

N=C(N)SCc1ccc(CN2C(=O)C(=O)c3cccc(Cl)c32)cc1
IC50 [1]: 0.177 µM | IC50 [2]: > 10 µM | IC50 [3]: 3.59 µM

O=C1C(=O)N(Cc2ccccc2)c2ccccc21
IC50 [4]: > 100 µM | IC50 [5]: > 100 µM | IC50 [12]: > 100 µM

N=C(N)[Se]Cc1ccc(CN2C(=O)C(=O)c3cccc(Cl)c32)cc1
IC50 [1]: > 10 µM | IC50 [2]: > 10 µM | IC50 [3]: > 10 µM

N=C(N)[Se]Cc1ccc(CN2C(=O)C(=O)c3cc(Cl)ccc32)cc1
IC50 [3]: 2.77 µM

N=C(N)SCc1ccc(CN2C(=O)C(=O)c3cccc(F)c32)cc1
IC50 [1]: 0.598 µM | IC50 [2]: > 10 µM | IC50 [3]: 0.241 µM

N=C(N)[Se]Cc1ccc(CN2C(=O)C(=O)c3cc(Cl)cc(Cl)c32)cc1
IC50 [3]: 0.327 µM
